hERG rescue: hERG (human) protection from proarrhythmic block; 310,000 compounds, 0.51% hits; CHO-hERG, FluxOR thallium flux, dofetilide IC70 present; Q12809; activation (rescue from dofetilide block), less the hit threshold, % at 10 µM;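 active means activation above the mean of controls blocked by dofetilide plus 5 SD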;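 further: thallium influx through hERG after potassium depolarization seen as dye fluorescence rise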
KCNQ1 inh: blocks the human KCNQ1 potassium channel | 310,000 compounds, 1.3% hits | P51787 | B-score at 10 µM | AID 2642 | CHO-K1 KCNQ1, FluxOR thallium flux fluorescence; active compounds read high;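 active means compounds whose thallium flux B-score, printed positive for inhibition, exceeds three library SD while starting fluorescence stays within three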;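 further: channel opened by potassium depolarization with thallium stimulus after 20 min compound exposure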
KCNK9 block: blocks the human KCNK9 two-pore domain potassium channel | Q9NPC2 | HEK293 KCNK9, FluxOR thallium flux fluorescence; active compounds read low | B-score at 10 µM | 310,000 compounds, 1.2% hits | AID 488922;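 active means ratio B-score over 3 SD below the library mean, with starting fluorescence within 5 SD of its mean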;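 further: negative B-score means less thallium flux so channel inhibition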
Target sequence (Q9NPC2 whole entry, looked up, the tested form may be a part): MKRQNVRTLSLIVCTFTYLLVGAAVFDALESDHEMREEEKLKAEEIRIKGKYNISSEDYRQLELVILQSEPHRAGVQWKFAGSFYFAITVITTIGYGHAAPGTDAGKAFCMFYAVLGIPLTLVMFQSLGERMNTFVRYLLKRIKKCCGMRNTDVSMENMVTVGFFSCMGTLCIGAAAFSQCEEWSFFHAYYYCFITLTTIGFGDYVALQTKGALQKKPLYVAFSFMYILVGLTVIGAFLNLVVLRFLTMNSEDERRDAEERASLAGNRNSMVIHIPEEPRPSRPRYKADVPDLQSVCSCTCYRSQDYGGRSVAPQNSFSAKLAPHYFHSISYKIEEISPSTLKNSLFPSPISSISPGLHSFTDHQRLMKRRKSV
KCNK3 inh: human KCNK3 channel inhibition, primary screen; O14649; CHO-KCNK3 thallium flux, FluxOR fluorescence; active compounds read low; B-score at 10 µM; 340,000 compounds, 0.84% hits;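 active means B-score under library mean minus 4 SD, starting fluorescence ratio at most library mean plus 5 SD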;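 further: more negative B-score means stronger inhibition of thallium flux through KCNK3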
KCNQ1 act: human KCNQ1 channel potentiation or activation | P51787 | CHO-K1 KCNQ1, thallium flux FluxOR fluorescence; active compounds read high | B-score at 10 µM | 310,000 compounds, 0.35% hits;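 active means fluorescence ratio B-score, a plate-corrected score, at least three library SD, with initial intensity B-score within 5 SD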
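assay system = KCNQ1-transfected CHO-K1 cells | medium = assay buffer with matched DMSO | probe or stimulus = depolarizing K+/Tl+ stimulus, K2SO4 and Tl2SO4 each 12.5 mM in 5x stock | dosing = single dose | incubation = dye 90 min, compound 20 min, room temperature | detection = kinetic FluxOR fluorescence, 10 s baseline plus 110 s post-stimulus | evaluation = ratio B score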
KCNK3 confirm: human KCNK3 channel inhibition, confirmation assay; 2,400 compounds, 99% hits; AID 651638; CHO-KCNK3 thallium flux, FluxOR fluorescence; 0% buffer, 100% carvedilol maximal block; ratio percent of control, % at 10 µM; shares compounds with KCNK3 inh;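 active means ratio percent of control, averaged over triplicates, above buffer control mean plus 5 SD, cut at about 64% in these data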;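 further: ratio is the fluorescence rise from min to max over baseline after thallium stimulus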
KCNK3 uninduced: KCNK3 inhibitor counter-screen hit in non-induced cells | non-induced KCNK3 parental cells, FluxOR thallium flux; active compounds read low | shares compounds with KCNK3 inh | 2,400 compounds, 40% hits | thallium flux ratio (lower = more inhibition) at 10 µM | AID 651747;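 active means thallium flux ratio, averaged over three wells, more than 5 SD below the buffer control mean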;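 further: host cells are CHO cells without KCNK3 induction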
Each line names hits and unclear results; the compound was inactive in the other large screens (follow-up assays come after a bar, where shown). Most compounds without a hit are left out; they make up all but 3.1% or so of the library.

Cc1ccccc1CNC(=O)C(=O)NCCC1CCCCN1S(=O)(=O)c1cccs1 (stereo not given)	none
Cc1nnc(SC(C)C(=O)N(C)C2CCCCC2)n1N (stereo not given)	none (no result: hERG rescue, KCNQ1 inh, KCNK9 block, KCNQ1 act)
CCN(C(=O)Cn1c([N+](=O)[O-])cnc1C)c1ccccc1	none
Cc1ccc(C)c(NC(=O)C(=O)NCCc2c[nH]c3ccccc23)c1	none
Cc1nn2c(NCCCn3ccnc3)cc(C(C)C)nc2c1-c1ccccc1	KCNK3 inh -11.9 | KCNK3 confirm 114.7 | KCNK3 uninduced 0.143
CCOC(=O)CNC(=O)C1c2ccccc2Oc2ccccc21	KCNK3 inh -12 | KCNK3 confirm 50 | KCNK3 uninduced inactive
O=C(Nc1cccc(/C=C/c2ccccn2)c1)c1cc(Cl)ccn1	KCNK3 inh -9.44 | KCNK3 confirm 109.3 | KCNK3 uninduced inactive
Cc1cccc(N2CCN(C(=O)COc3ccc4c(C)cc(=O)oc4c3C)CC2)c1C	KCNQ1 inh 7, KCNK3 inh -9.01 | KCNK3 confirm 81.3 | KCNK3 uninduced inactive
Brc1cc(Cc2nnc(-c3ccccc3)o2)c(Br)s1	none
Cc1ccc(C2N(c3ccc(Cl)cc3)C(=O)N3CCCN23)cc1 (stereo not given)	KCNK3 inh -9.61 | KCNK3 confirm 90.0 | KCNK3 uninduced inactive
Cc1cc(C(=O)COC(=O)COc2ccc(C#N)cc2)c(C)n1C1CC1	none
CCCc1nc2c(s1)CCc1onc(-c3cccc([N+](=O)[O-])c3)c1-2	none
N#Cc1ccc(-c2nc3ccccc3c(=O)n2O)cc1	none
Cc1ccccc1C(=O)Nc1nc(-c2cccnc2)cs1	none
Cc1ccc(NC(=O)Cc2nnc(N)s2)cc1	none
C/C(=N\OC(=O)NC1CCCCC1)c1sc(-c2ccccc2)nc1C	KCNK3 inh -11 | KCNK3 confirm 113 | KCNK3 uninduced 0.14
CCCC(=O)Nc1ccc(Cl)c(NC(=O)C(C)(C)C)c1	none
CC1(C)CC(=O)C=C(Nc2ccc(Cl)c(Br)c2)C1	KCNK3 inh -10 | KCNK3 confirm 114 | KCNK3 uninduced 0.15

Screens from PubChem.
